Measured values reported in ChEMBL document CHEMBL5303300, “EUbOPEN Chemogenomics Library - Multiplex” (2023).
Where “and” joins values, the source holds several entries; their conditions need not be identical. Equal values may be shown once.

Experiments:
Type in all cases: toxicity, cell-based
HEK-293T = assay: Multiplex assay against HEK293T; settings: human, number of replicates 2
Outline: (§1)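 Hoechst33342, BioTracker Green Microtubule Cytoskeleton Dye, MitoTracker Red and Annexin V Alexa Fluor 680 were added to live cells at seeding, and imaging on a CQ1 microscope at 37°C and 5% CO2 followed compound addition. Gating by CellPathfinder machine learning separated cells into Hoechst high-intensity objects or normal cells, then normal cells into healthy, pyknosed or fragmented nuclei, then pyknosed cells into mitotic or apoptotic. Per cents of healthy-nucleus cells are reported for the tubulin, mitochondrial-mass and membrane-permeability phenotypes.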

Fibroblast = assay: Multiplex assay against human fibroblast; settings: number of replicates 2; outline: as §1
U2OS = assay: Multiplex assay against U2OS; settings: human, number of replicates 2; outline: as §1
[1] = 12 h, 1 µM, compound concentration 1 uM
[2] = 12 h, 10 µM, compound concentration 10 uM
[3] = 24 h, 1 µM, compound concentration 1 uM
[4] = 24 h, 10 µM, compound concentration 10 uM
[5] = 48 h, 1 µM, compound concentration 1 uM
[6] = 48 h, 10 µM, compound concentration 10 uM

## NCC1CCC(CNc2nc(NCc3ccccc3OC(F)(F)F)ncc2[N+](=O)[O-])CC1 (stereo unspecified)
HEK-293T; [1]
  Population Apoptotic (%): 50% and 53%
  Population Fragmented Nuclei (%): 3% and 4%
  Population Healthy Nuclei (%): 86% and 81%
  Population Hoechst High Intensity Objects (%): 9% and 10%
  Population Membrane Permeable-Phenotype (%): 5% and 1%
  Population Mitochondria Different-Phenotype (%): 23% and 25%
  Population Mitotic Cells (%): 50% and 46%
  Population Normal (%): 90% and 89%
  Population Pyknosed Nuclei (%): 9% and 14%
  Population Tubulin-Different-Phenotype (%): 86% and 81%
  Total Cell Count: 881 and 733
HEK-293T; [2]
  Population Apoptotic (%): 73% and 77%
  Population Fragmented Nuclei (%): 6% and 2%
  Population Healthy Nuclei (%): 79% and 81%
  Population Hoechst High Intensity Objects (%): 8% and 9%
  Population Membrane Permeable-Phenotype (%): 1%
  Population Mitochondria Different-Phenotype (%): 82%
  Population Mitotic Cells (%): 26% and 22%
  Population Normal (%): 91% and 90%
  Population Pyknosed Nuclei (%): 13% and 16%
  Population Tubulin-Different-Phenotype (%): 93% and 91%
  Total Cell Count: 345 and 365
HEK-293T; [3]
  Population Apoptotic (%): 40% and 60%
  Population Fragmented Nuclei (%): 6% and 5%
  Population Healthy Nuclei (%): 85%
  Population Hoechst High Intensity Objects (%): 8% and 9%
  Population Membrane Permeable-Phenotype (%): 4% and 2%
  Population Mitochondria Different-Phenotype (%): 9% and 10%
  Population Mitotic Cells (%): 59% and 40%
  Population Normal (%): 91% and 90%
  Population Pyknosed Nuclei (%): 7% and 9%
  Population Tubulin-Different-Phenotype (%): 70% and 65%
  Total Cell Count: 1307 and 1039
HEK-293T; [4]
  Population Apoptotic (%): 67% and 68%
  Population Fragmented Nuclei (%): 4% and 2%
  Population Healthy Nuclei (%): 79% and 81%
  Population Hoechst High Intensity Objects (%): 9% and 7%
  Population Membrane Permeable-Phenotype (%): 0% and 2%
  Population Mitochondria Different-Phenotype (%): 81% and 78%
  Population Mitotic Cells (%): 32% and 31%
  Population Normal (%): 90% and 92%
  Population Pyknosed Nuclei (%): 15%
  Population Tubulin-Different-Phenotype (%): 94% and 95%
  Total Cell Count: 375 and 418
HEK-293T; [5]
  Population Apoptotic (%): 12% and 31%
  Population Fragmented Nuclei (%): 17% and 10%
  Population Healthy Nuclei (%): 80% and 86%
  Population Hoechst High Intensity Objects (%): 11% and 12%
  Population Membrane Permeable-Phenotype (%): 5% and 3%
  Population Mitochondria Different-Phenotype (%): 0% and 1%
  Population Mitotic Cells (%): 87% and 68%
  Population Normal (%): 88% and 87%
  Population Pyknosed Nuclei (%): 2% and 3%
  Population Tubulin-Different-Phenotype (%): 42% and 39%
  Total Cell Count: 2914 and 2116
HEK-293T; [6]
  Population Apoptotic (%): 67% and 62%
  Population Fragmented Nuclei (%): 6% and 5%
  Population Healthy Nuclei (%): 80%
  Population Hoechst High Intensity Objects (%): 7% and 9%
  Population Membrane Permeable-Phenotype (%): 4% and 3%
  Population Mitochondria Different-Phenotype (%): 70% and 57%
  Population Mitotic Cells (%): 32% and 37%
  Population Normal (%): 92% and 90%
  Population Pyknosed Nuclei (%): 13%
  Population Tubulin-Different-Phenotype (%): 93% and 94%
  Total Cell Count: 433 and 530
Fibroblast; [1]
  Population Apoptotic (%): 46% and 42%
  Population Fragmented Nuclei (%): 9%
  Population Healthy Nuclei (%): 68% and 62%
  Population Hoechst High Intensity Objects (%): 0%
  Population Membrane Permeable-Phenotype (%): 7% and 9%
  Population Mitochondria Different-Phenotype (%): 1% and 2%
  Population Mitotic Cells (%): 53% and 57%
  Population Normal (%): 100% and 99%
  Population Pyknosed Nuclei (%): 21% and 27%
  Population Tubulin-Different-Phenotype (%): 60% and 45%
  Total Cell Count: 205 and 224
Fibroblast; [2]
  Population Apoptotic (%): 34% and 27%
  Population Fragmented Nuclei (%): 14% and 23%
  Population Healthy Nuclei (%): 54% and 60%
  Population Hoechst High Intensity Objects (%): 0%
  Population Membrane Permeable-Phenotype (%): 6% and 9%
  Population Mitochondria Different-Phenotype (%): 28% and 18%
  Population Mitotic Cells (%): 65% and 72%
  Population Normal (%): 100%
  Population Pyknosed Nuclei (%): 31% and 16%
  Population Tubulin-Different-Phenotype (%): 84% and 87%
  Total Cell Count: 135 and 286
Fibroblast; [3]
  Population Apoptotic (%): 64% and 60%
  Population Fragmented Nuclei (%): 10% and 15%
  Population Healthy Nuclei (%): 67% and 62%
  Population Hoechst High Intensity Objects (%): 0% and 1%
  Population Membrane Permeable-Phenotype (%): 0% and 1%
  Population Mitochondria Different-Phenotype (%): 8%
  Population Mitotic Cells (%): 35% and 40%
  Population Normal (%): 100% and 98%
  Population Pyknosed Nuclei (%): 22% and 21%
  Population Tubulin-Different-Phenotype (%): 50% and 37%
  Total Cell Count: 202 and 217
Fibroblast; [4]
  Population Apoptotic (%): 81% and 62%
  Population Fragmented Nuclei (%): 21% and 22%
  Population Healthy Nuclei (%): 58% and 67%
  Population Hoechst High Intensity Objects (%): 0%
  Population Membrane Permeable-Phenotype (%): 5% and 3%
  Population Mitochondria Different-Phenotype (%): 54% and 59%
  Population Mitotic Cells (%): 18% and 37%
  Population Normal (%): 100%
  Population Pyknosed Nuclei (%): 20% and 9%
  Population Tubulin-Different-Phenotype (%): 93%
  Total Cell Count: 132 and 274
Fibroblast; [5]
  Population Apoptotic (%): 70% and 72%
  Population Fragmented Nuclei (%): 10% and 13%
  Population Healthy Nuclei (%): 72% and 65%
  Population Hoechst High Intensity Objects (%): 0%
  Population Membrane Permeable-Phenotype (%): 4% and 3%
  Population Mitochondria Different-Phenotype (%): 2% and 4%
  Population Mitotic Cells (%): 29% and 27%
  Population Normal (%): 100%
  Population Pyknosed Nuclei (%): 16% and 20%
  Population Tubulin-Different-Phenotype (%): 38% and 35%
  Total Cell Count: 210 and 217
Fibroblast; [6]
  Population Apoptotic (%): 90% and 66%
  Population Fragmented Nuclei (%): 28% and 36%
  Population Healthy Nuclei (%): 65% and 58%
  Population Hoechst High Intensity Objects (%): 1% and 0%
  Population Membrane Permeable-Phenotype (%): 0% and 4%
  Population Mitochondria Different-Phenotype (%): 34% and 30%
  Population Normal (%): 98% and 99%
  Population Pyknosed Nuclei (%): 6% and 4%
  Population Tubulin-Different-Phenotype (%): 92% and 91%
  Total Cell Count: 160 and 339
U2OS; [1]
  Population Apoptotic (%): 50% and 43%
  Population Fragmented Nuclei (%): 5% and 1%
  Population Healthy Nuclei (%): 74% and 87%
  Population Hoechst High Intensity Objects (%): 0%
  Population Membrane Permeable-Phenotype (%): 7%
  Population Mitochondria Different-Phenotype (%): 7% and 18%
  Population Mitotic Cells (%): 50% and 56%
  Population Normal (%): 100% and 99%
  Population Pyknosed Nuclei (%): 19% and 11%
  Population Tubulin-Different-Phenotype (%): 31% and 29%
U2OS; [2]
  Population Apoptotic (%): 68% and 67%
  Population Fragmented Nuclei (%): 24% and 19%
  Population Healthy Nuclei (%): 36% and 61%
  Population Hoechst High Intensity Objects (%): 0%
  Population Membrane Permeable-Phenotype (%): 53% and 34%
  Population Mitochondria Different-Phenotype (%): 73% and 64%
  Population Mitotic Cells (%): 31% and 32%
  Population Normal (%): 100%
  Population Pyknosed Nuclei (%): 39% and 19%
  Population Tubulin-Different-Phenotype (%): 93% and 76%
U2OS; [3]
  Population Apoptotic (%): 60%
  Population Fragmented Nuclei (%): 1% and 0%
  Population Healthy Nuclei (%): 81% and 85%
  Population Hoechst High Intensity Objects (%): 0%
  Population Membrane Permeable-Phenotype (%): 4% and 5%
  Population Mitochondria Different-Phenotype (%): 0% and 22%
  Population Mitotic Cells (%): 40% and 39%
  Population Normal (%): 100%
  Population Pyknosed Nuclei (%): 16% and 13%
  Population Tubulin-Different-Phenotype (%): 20% and 30%
U2OS; [4]
  Population Apoptotic (%): 100% and 80%
  Population Fragmented Nuclei (%): 28% and 21%
  Population Healthy Nuclei (%): 31% and 59%
  Population Hoechst High Intensity Objects (%): 0%
  Population Membrane Permeable-Phenotype (%): 63% and 43%
  Population Mitochondria Different-Phenotype (%): 36% and 55%
  Population Mitotic Cells (%): 0% and 19%
  Population Normal (%): 100%
  Population Pyknosed Nuclei (%): 40% and 19%
  Population Tubulin-Different-Phenotype (%): 90% and 81%
U2OS; [5]
  Population Apoptotic (%): 76% and 78%
  Population Fragmented Nuclei (%): 6% and 1%
  Population Healthy Nuclei (%): 71% and 88%
  Population Hoechst High Intensity Objects (%): 0%
  Population Membrane Permeable-Phenotype (%): 7% and 2%
  Population Mitochondria Different-Phenotype (%): 3% and 10%
  Population Mitotic Cells (%): 23% and 21%
  Population Normal (%): 100%
  Population Pyknosed Nuclei (%): 21% and 9%
  Population Tubulin-Different-Phenotype (%): 19% and 34%
U2OS; [6]
  Population Apoptotic (%): 100% and 91%
  Population Fragmented Nuclei (%): 24% and 21%
  Population Healthy Nuclei (%): 24% and 54%
  Population Hoechst High Intensity Objects (%): 0%
  Population Membrane Permeable-Phenotype (%): 100% and 72%
  Population Mitochondria Different-Phenotype (%): 75% and 46%
  Population Mitotic Cells (%): 0% and 8%
  Population Normal (%): 100%
  Population Pyknosed Nuclei (%): 51% and 23%
  Population Tubulin-Different-Phenotype (%): 100% and 86%
